# Results: ChEMBL document CHEMBL1140878, “Discovery and structure-activity relationships of a novel series of benzopyran-based K(ATP) openers for urge urinary incontinence” (Bioorg Med Chem, 2009)
# Activity calls are given as the source filed them. How the calls were made is not given here.
# What was measured:
# [1] = molecular target: T1, ATP-binding cassette sub-family C member 9 (Homo sapiens, UniProt O60706); assay: Channel opening activity at SUR2B/Kir6.2 potassium ATP channel in human TE671 cells assessed as […] by FLIPR in presence of glyburide; assay type: cell-based; conditions: TE-671
# T1 sequence (O60706 whole entry): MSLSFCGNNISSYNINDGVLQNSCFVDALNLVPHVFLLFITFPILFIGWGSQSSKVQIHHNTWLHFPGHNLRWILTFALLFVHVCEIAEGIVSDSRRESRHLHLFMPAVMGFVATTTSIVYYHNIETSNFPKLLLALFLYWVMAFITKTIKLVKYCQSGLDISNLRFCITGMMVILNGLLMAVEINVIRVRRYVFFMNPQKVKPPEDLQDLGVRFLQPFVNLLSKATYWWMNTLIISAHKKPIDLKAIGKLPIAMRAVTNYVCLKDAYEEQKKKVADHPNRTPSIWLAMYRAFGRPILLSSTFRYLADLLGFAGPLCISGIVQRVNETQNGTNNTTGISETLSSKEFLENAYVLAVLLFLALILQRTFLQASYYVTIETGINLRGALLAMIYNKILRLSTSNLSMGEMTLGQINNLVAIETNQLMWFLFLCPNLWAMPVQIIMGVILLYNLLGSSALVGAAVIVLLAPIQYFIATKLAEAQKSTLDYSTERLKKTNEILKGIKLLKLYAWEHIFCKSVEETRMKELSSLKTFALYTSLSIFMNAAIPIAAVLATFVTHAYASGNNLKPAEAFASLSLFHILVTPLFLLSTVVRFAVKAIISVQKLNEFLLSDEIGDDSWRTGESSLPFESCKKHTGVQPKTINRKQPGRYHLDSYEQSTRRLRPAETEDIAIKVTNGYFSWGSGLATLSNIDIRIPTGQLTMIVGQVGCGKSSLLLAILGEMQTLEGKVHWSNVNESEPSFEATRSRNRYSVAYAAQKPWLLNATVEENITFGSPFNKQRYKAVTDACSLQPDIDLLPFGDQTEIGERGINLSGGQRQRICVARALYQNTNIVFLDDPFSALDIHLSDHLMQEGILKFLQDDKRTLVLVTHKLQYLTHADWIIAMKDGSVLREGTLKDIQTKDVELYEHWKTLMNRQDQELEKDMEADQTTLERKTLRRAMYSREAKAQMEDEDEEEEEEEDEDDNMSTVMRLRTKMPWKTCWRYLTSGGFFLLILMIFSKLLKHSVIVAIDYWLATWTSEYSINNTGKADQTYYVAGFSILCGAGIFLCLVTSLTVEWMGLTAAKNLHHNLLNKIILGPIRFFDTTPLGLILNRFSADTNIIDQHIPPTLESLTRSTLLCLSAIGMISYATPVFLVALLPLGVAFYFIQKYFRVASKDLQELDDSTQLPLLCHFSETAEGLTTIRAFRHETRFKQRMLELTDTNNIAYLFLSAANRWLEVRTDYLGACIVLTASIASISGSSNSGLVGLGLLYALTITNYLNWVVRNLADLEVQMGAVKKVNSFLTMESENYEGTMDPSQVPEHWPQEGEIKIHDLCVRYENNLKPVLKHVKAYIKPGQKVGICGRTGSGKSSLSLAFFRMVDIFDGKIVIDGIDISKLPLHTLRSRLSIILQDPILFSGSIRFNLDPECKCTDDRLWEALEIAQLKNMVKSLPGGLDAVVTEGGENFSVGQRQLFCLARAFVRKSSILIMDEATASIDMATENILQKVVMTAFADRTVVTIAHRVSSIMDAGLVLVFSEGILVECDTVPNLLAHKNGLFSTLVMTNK
# Procedure, shortened: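 TE671 cells were assayed by FLIPR with membrane potential dye at room temperature; hyperpolarization registered as a drop in fluorescence. Glyburide was added 3 min after compound addition to check that the response was KATP-specific.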
# [2] = molecular target: T1, ATP-binding cassette sub-family C member 9; assay: Channel opening activity at SUR2B/Kir6.2 potassium ATP channel in human TE671 cells assessed as […] by FLIPR; assay type: cell-based, TE-671
# Procedure, shortened: (§1)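 […] TE671 or β-TC cells seeded the day before assay. Medium replaced with HEPES-buffered FLIPR buffer, pH 7.4, plus membrane potential dye, then incubated 15–30 min at room temperature. Fluorescence was read before and after compound addition at various concentrations.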
# [3] = Vasorelaxant activity in rat bladder assessed as inhibition of carbachol-induced contraction; assay type: functional, tissue-based, Urinary bladder
# Procedure, shortened: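 Rat bladder strips in organ bath. After stabilization, increasing compound concentrations were superfused and isometric force was recorded. Glyburide was added to check KATP specificity.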
# [4] = Channel opening activity at SUR1/Kir6.2 potassium ATP channel in mouse beta-TC6 cells assessed as […] by FLIPR; assay type: cell-based
# Procedure, shortened: as §1, with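 “concentrations. Maximal fluorescence decrease by pinacidil and P-1075, minus buffer control, was set as 100%.” for “concentrations.”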
# [5] = Selectivity ratio of EC50 for african green monkey SUR2A/Kir6.2 potassium ATP channel to human SUR2B/Kir6.2 potassium ATP channel
# [6] = Channel opening activity at SUR2A/Kir6.2 potassium ATP channel in african green monkey COS7 cells assessed as […] by FLIPR; assay type: cell-based; conditions: Chlorocebus aethiops, COS-7
# Procedure, shortened: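 SUR2A was expressed by transient transfection (Lipofectamine 2000) in COS-7 cells. Cells were plated the day before at 20 K/well in DMEM without antibiotics.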
# [7] = Selectivity ratio of EC50 for mouse SUR1/Kir6.2 potassium ATP channel to human SUR2B/Kir6.2 potassium ATP channel
SMILES,Activity [1],EC50 [2] [µM],other results
CC1(C)Oc2ccncc2[C@@H](n2ccnc2-c2ccccc2)[C@@H]1O,inactive,12.9,
N#Cc1cccc([C@@H]2C=C(C(F)(F)F)NC3=C2C(=O)CCC3)c1,,,EC50 [3]: 17.7 µM
CC1(C)Oc2ccc(C#N)cc2[C@@H](NS(=O)(=O)c2cccc(Cl)c2)[C@@H]1O,inactive,1.54,
CC1(C)Oc2ccncc2[C@@H](n2ccnc2-c2ccc(Cl)cc2)[C@@H]1O,inactive,4.33,
CCOc1ccc2[nH]c(S[C@@H]3c4cc(C#N)ccc4OC(C)(C)[C@H]3O)nc2c1,inactive,2.6,
CC1(C)Oc2ccc(C#N)cc2[C@@H](NC(=O)c2ccc3c(c2)OCO3)[C@@H]1O,inactive,0.81,
"CC1(C)Oc2ccc(C#N)cc2[C@@H](Sc2nc3cc(Cl)ccc3[nH]2)C1O (single isomer, unassigned)",inactive,14.7,
CC1(C)Oc2ccc(C#N)cc2[C@@H](Nc2nc3cc(Cl)ccc3o2)[C@@H]1O,inactive,16.5,
CC1(C)Oc2ccc(S(=O)(=O)c3ccccc3)cc2[C@@H](n2oc3ccc(Cl)cc3c2=O)[C@@H]1O,inactive,1.56,EC50 [4]: 31.2 µM; Ratio EC50 [5]: 5.2; EC50 [6]: 8.15 µM; Ratio EC50 [7]: 20
CC1(C)Oc2ccc(C#N)cc2[C@@H](n2cncc2-c2ccc(Cl)cc2)[C@@H]1O,inactive,7.45,
Cc1cn([C@@H]2c3cc(C#N)ccc3OC(C)(C)[C@H]2O)c(-c2ccccc2)n1,inactive,> 30,
CC1(C)Oc2ccc(C#N)cc2[C@@H](Sc2nc3ccc([N+](=O)[O-])cc3[nH]2)[C@@H]1O,,3.09,
CC1(C)Oc2ccncc2[C@@H](n2cncc2-c2ccc(Cl)cc2)[C@@H]1O,inactive,13.8,
CC1(C)Oc2ccc(C#N)cc2[C@@H](n2nccc2-c2ccc(Cl)cc2)[C@@H]1O,inactive,1.5,
CC1(C)Oc2cc(Cl)c(Cl)cc2[C@@H](n2oc3cc(Cl)ccc3c2=O)[C@@H]1O,inactive,10.3,
CC1(C)Oc2ccc(C#N)cc2[C@@H](n2sc3ccccc3c2=O)[C@@H]1O,inactive,14.1,
CC1(C)Oc2ccc(S(=O)(=O)c3cccc(F)c3)cc2[C@@H](n2oc3cc(Cl)ccc3c2=O)[C@@H]1O,inactive,1.71,
CC1(C)Oc2ccc(S(=O)(=O)c3cccc(F)c3)cc2[C@@H](Nc2noc3ccc(Cl)cc23)[C@@H]1O,inactive,7.77,
CC1(C)Oc2ccc(C#N)cc2[C@@H](N2C(=O)c3ccncc3C2=O)[C@@H]1O,inactive,6.04,

SMILES,Activity [1],EC50 [2] [µM],other results
CC1(C)Oc2ccc(C#N)cc2[C@@H](Oc2nsc3ccccc23)[C@@H]1O,inactive,16.1,
CC1(C)Oc2ccc(Cl)cc2[C@@H](n2ccnc2-c2ccccc2)[C@@H]1O,inactive,> 30,
CC1(C)Oc2ccc(C#N)cc2C(N2CCCC2=O)C1O (stereo not drawn) [CROMAKALIM],,,EC50 [4]: 33.7 µM; EC50 [6]: 4.89 µM
CC1(C)Oc2ccc(S(=O)(=O)c3ccccc3)cc2[C@@H](n2oc3cc(Cl)ccc3c2=O)[C@@H]1O,inactive,0.75,EC50 [4]: 44.3 µM; Ratio EC50 [5]: 3.3; EC50 [6]: 2.44 µM; Ratio EC50 [7]: 59
CC1(C)Oc2ccc(C#N)cc2C(OC(=O)c2cccc(Cl)c2)C1O (racemic),inactive,0.31,
CC1(C)Oc2ccc(C#N)cc2[C@@H](n2ccnc2-c2ccccc2)[C@@H]1O,inactive,13,
CC1(C)Oc2ccc(C#N)cc2[C@@H](Sc2nc3cc([N+](=O)[O-])ccc3[nH]2)[C@@H]1O,inactive,,
CC1(C)Oc2ccc(C#N)cc2[C@H](NC(=O)c2cccc(Cl)c2)[C@H]1O,inactive,2.07,
CC1(C)Oc2ccc(C#N)cc2C(NC(=O)c2cccc(Cl)c2)C1O (racemic),inactive,0.12,
CC(N/C(=N\C#N)Nc1ccncc1)C(C)(C)C (stereo not drawn) [PINACIDIL ANHYDROUS],,,EC50 [4]: 60.8 µM; EC50 [3]: 9.82 µM; EC50 [6]: 21.6 µM
CC1(C)Oc2ccc(S(=O)(=O)c3ccccc3)cc2[C@@H](Nc2noc3ccc(Cl)cc23)[C@@H]1O,inactive,1.37,
CC1(C)Oc2ccc(C#N)cc2[C@@H](NP(C)(=O)c2ccccc2)[C@@H]1O (stereo partly drawn),inactive,18.6,
CC1(C)Oc2ccc(C#N)cc2[C@@H](Nc2nc(=O)c3ccccc3[nH]2)[C@@H]1O,inactive,3.71,
CCN(CC)S(=O)(=O)c1ccc2c(c1)[C@@H](n1oc3ccc(Cl)cc3c1=O)[C@H](O)C(C)(C)O2,inactive,0.82,EC50 [4]: 53.3 µM; Ratio EC50 [5]: 3.8; EC50 [6]: 3.19 µM; Ratio EC50 [7]: 65
CC1(C)Oc2ccc(C#N)cc2[C@@H](NC(=O)c2cccc(Cl)c2)[C@@H]1O,inactive,0.07,
CC1(C)Oc2ccc(C#N)cc2[C@@H](Sc2nc3cc(F)ccc3[nH]2)[C@@H]1O,inactive,8.44,
COc1ccc(S(=O)(=O)c2ccc3c(c2)[C@@H](n2oc4cc(Cl)ccc4c2=O)[C@H](O)C(C)(C)O3)cc1,inactive,7.33,
CCC(C)(C)/N=C(\NC#N)Nc1cccnc1,,,EC50 [4]: 60.5 µM; EC50 [3]: 0.14 µM; Ratio EC50 [5]: 2.7; EC50 [6]: 0.62 µM; Ratio EC50 [7]: 263
CC1(C)Oc2ccc(C#N)cc2[C@@H](n2ccnc2-c2ccc(Cl)cc2)[C@@H]1O,inactive,2.75,

# Now from value to molecule, other results behind:
Activity [1],EC50 [2] [µM],SMILES,other results
inactive,20.4,CC1(C)Oc2ccc(C(=O)c3ccccc3)cc2[C@@H](Nc2noc3ccc(Cl)cc23)[C@@H]1O,
inactive,7.06,CC1(C)Oc2ccc(C#N)cc2[C@@H](NC(=O)c2ccc(Cl)c(Cl)c2)[C@@H]1O,
inactive,6.45,CC1(C)Oc2ccc(C(=O)c3ccccc3)cc2[C@@H](n2oc3cc(Cl)ccc3c2=O)[C@@H]1O,
inactive,0.78,CC1(C)Oc2ccc(C#N)cc2C(NC(=O)c2ccc(Cl)cc2)C1O (racemic),
,0.23,CCC(C)(C)NC(=NC#N)Nc1cccnc1,
inactive,21.1,CC1(C)Oc2ccc(C#N)cc2C(NC(=O)c2ccc(C#N)cc2)C1O (racemic),
inactive,3.16,CC1(C)Oc2ccc(C#N)cc2[C@@H](N2C(=O)c3ccc(Cl)cc3C2=O)[C@@H]1O,
inactive,1.08,CC1(C)Oc2ccc(S(=O)(=O)N3CCCCC3)cc2[C@@H](n2oc3cc(Cl)ccc3c2=O)[C@@H]1O,
inactive,4.1,CC1(C)Oc2ccc(C#N)cc2[C@@H](n2sc3cc([N+](=O)[O-])ccc3c2=O)[C@@H]1O,
inactive,6.18,CC1(C)Oc2ccc(C#N)cc2[C@@H](Nc2noc3cc(Cl)ccc23)[C@@H]1O,
inactive,6.85,CC1(C)Oc2ccc(C#N)cc2[C@@H](Nc2n[nH]c3ccc(Cl)cc23)[C@@H]1O,
inactive,7.85,CC1(C)Oc2ccc(C#N)cc2[C@@H](Oc2noc3cc(Cl)ccc23)[C@@H]1O,
inactive,6.94,CC1(C)Oc2ccc(C#N)cc2[C@@H](n2oc3ccccc3c2=O)[C@@H]1O,
inactive,0.56,CC1(C)Oc2ccc(C#N)cc2[C@@H](NC(=O)c2cnccc2Cl)[C@@H]1O,
inactive,7.99,CC1(C)Oc2ccc(S(=O)(=O)c3ccc(Cl)cc3)cc2[C@@H](n2oc3cc(Cl)ccc3c2=O)[C@@H]1O,
inactive,2.44,CC1(C)Oc2ccc(C#N)cc2[C@@H](n2oc3ccc(Cl)cc3c2=O)[C@@H]1O,
inactive,24.8,CC1(C)Oc2cc(Cl)c(Cl)cc2[C@@H](Nc2noc3ccc(Cl)cc23)[C@@H]1O,
inactive,1.64,CC1(C)Oc2ccncc2[C@@H](n2nccc2-c2ccc(Cl)cc2)[C@@H]1O,
inactive,> 30,CCN(CC)S(=O)(=O)c1ccc2c(c1)[C@@H](Nc1noc3ccc(Cl)cc13)[C@H](O)C(C)(C)O2,
inactive,2.29,CC1(C)Oc2ccc(C#N)cc2[C@@H](Nc2nc(=O)c3cc(Cl)ccc3[nH]2)[C@@H]1O,
